Measurements from ChEMBL document CHEMBL1165950, “Design and synthesis of new potent anticancer pyrazoles with high FLT3 kinase inhibitory selectivity” (Bioorg Med Chem, 2010).

What was measured:
Format in all cases: functional
SF-268 = assay: Cytotoxicity against human SF268 cells assessed as cell growth at 100 nM after 48 hrs by sulforhodamine B assay; details: SF-268, 48 h, read-out: Activity
NCI-H460 [1] = assay: Cytotoxicity against human NCI-H460 cells assessed as cell growth at 10 uM after 48 hrs by sulforhodamine B assay; details: NCI-H460, 48 h, read-out: Activity
SNB-19 [2] = assay: Cytotoxicity against human SNB19 cells assessed as cell growth at 100 nM after 48 hrs by sulforhodamine B assay; details: SNB-19, 48 h, read-out: Activity
COLO 205 = assay: Cytotoxicity against human COLO205 cells assessed as cell growth at 10 uM after 48 hrs by sulforhodamine B assay; details: COLO 205, 48 h, read-out: Activity
[3] = Cytotoxicity against human Hs 578T cells assessed as cell growth at 100 nM after 48 hrs by sulforhodamine B assay; details: read-out: Activity
NCI-H460 [4] = assay: Growth inhibition of human NCI-H460 cells after 48 hrs by sulforhodamine B assay; details: NCI-H460, 48 h; for CC50: read-out: LC50 (the source's name)
Method in brief: (§1)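 NCI 60-cell screen, five-dose mode. Cells grown in RPMI 1640 with 5% FBS and 2 mM L-glutamine and plated at 5000-40,000 cells/well according to doubling time. After 24 h preincubation, a Tz plate was TCA-fixed. Five concentrations (10-fold or 1/2 log dilutions) were applied for 48 h at 37 °C. SRB staining read at 515 nm. IC50 taken from [(Ti-Tz)/(C-Tz)]×100 = 50.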

OVCAR-5 = assay: Cytotoxicity against human OVCAR5 cells assessed as cell growth at 0.01 uM after 48 hrs by sulforhodamine B assay; details: OVCAR-5, 48 h, read-out: Activity
TK-10 [5] = assay: Cytotoxicity against human TK10 cells assessed as cell growth at 0.01 uM after 48 hrs by sulforhodamine B assay; details: TK-10, 48 h, read-out: Activity
A549 = assay: Cytotoxicity against human A549 cells assessed as cell growth at 1 uM after 48 hrs by sulforhodamine B assay; details: A549, 48 h, read-out: Activity
Method in brief: (§2)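 NCI-60 five-dose screen. Cells were grown in RPMI 1640 with 5% FBS and 2 mM L-glutamine, plated at 5000–40,000 cells/well and preincubated for 24 h. Time-zero plates were TCA-fixed. DMSO-solubilized drug was added at five concentrations (10-fold or ½-log serial dilutions) for 48 h at 37 °C, 5% CO2. Cells were TCA-fixed, stained with 0.4% SRB and read at 515 nm. Percent growth used time-zero, control and test absorbances.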

SN12C = assay: Cytotoxicity against human SN12C cells assessed as cell growth at 0.01 uM after 48 hrs by sulforhodamine B assay; details: read-out: Activity
SNB-19 [6] = assay: Growth inhibition of human SNB19 cells after 48 hrs by sulforhodamine B assay; details: SNB-19, 48 h; for CC50: read-out: LC50 (the source's name); method in brief: as §1
LOX IMVI = assay: Cytotoxicity against human LOXIMVI cells assessed as cell growth at 10 uM after 48 hrs by sulforhodamine B assay; details: read-out: Activity
OVCAR-3 = assay: Cytotoxicity against human OVCAR-3 cells assessed as cell growth at 10 uM after 48 hrs by sulforhodamine B assay; details: OVCAR-3, 48 h, read-out: Activity
786-0 = assay: Cytotoxicity against human 786-0 cells assessed as cell growth at 10 uM; details: read-out: Activity
Method in brief: (§3)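 Single-dose NCI-60 screen at 10 µM. Cells were grown in RPMI 1640 with 5% FBS and 2 mM L-glutamine, then treated for 48 h at 37 °C. Protein was measured by SRB staining with absorbance at 515 nm. Percentage growth was recorded, and inhibition percentage was calculated as 100 minus growth percentage.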

OVCAR-4 = assay: Cytotoxicity against human OVCAR4 cells assessed as cell growth at 0.001 uM after 48 hrs by sulforhodamine B assay; details: OVCAR-4, 48 h, read-out: Activity
KM12 [7] = assay: Cytotoxicity against human KM12 cells assessed as cell growth at 1 uM after 48 hrs by sulforhodamine B assay; details: KM12, 48 h, read-out: Activity
HCT-15 = assay: Cytotoxicity against human HCT15 cells assessed as cell growth at 10 uM; details: read-out: Activity; method in brief: as §3
KM12 [8] = assay: Cytotoxicity against human KM12 cells assessed as cell growth at 10 uM after 48 hrs by sulforhodamine B assay; details: KM12, 48 h, read-out: Activity
TK-10 [9] = assay: Cytotoxicity against human TK10 cells assessed as cell growth at 10 uM; details: read-out: Activity
Method in brief: (§4)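 NCI-60 screen: cells grown in RPMI 1640 with 5% FBS and 2 mM L-glutamine, plated at 5000–40,000 cells/well according to doubling time, and preincubated 24 h at 37 °C, 5% CO2. The single 10 µM dose (DMSO stock) was added, then incubated 48 h. Cells were TCA-fixed and stained with 0.4% SRB, read at 515 nm, and growth % calculated against time-zero and control plates.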

NCI-H23 = assay: Cytotoxicity against human NCI-H23 cells assessed as cell growth at 100 nM after 48 hrs by sulforhodamine B assay; details: NCI-H23, 48 h, read-out: Activity
UACC-257 [10] = assay: Cytotoxicity against human UACC257 cells assessed as cell growth at 0.01 uM after 48 hrs by sulforhodamine B assay; details: UACC-257, 48 h, read-out: Activity
A498 [11] = assay: Cytotoxicity against human A498 cells assessed as cell growth at 100 nM after 48 hrs by sulforhodamine B assay; details: A498, 48 h, read-out: Activity; method in brief: as §2
[12] = Cytotoxicity against human Hs 578T cells assessed as cell growth at 10 uM after 48 hrs by sulforhodamine B assay; details: read-out: Activity
PC-3 = assay: Cytotoxicity against human PC3 cells assessed as cell growth at 100 nM after 48 hrs by sulforhodamine B assay; details: PC-3, 48 h, read-out: Activity
A498 [13] = assay: Cytotoxicity against human A498 cells assessed as cell growth at 1 uM after 48 hrs by sulforhodamine B assay; details: A498, 48 h, read-out: Activity; method in brief: as §2
UACC-257 [14] = assay: Cytotoxicity against human UACC257 cells assessed as cell growth at 100 nM after 48 hrs by sulforhodamine B assay; details: UACC-257, 48 h, read-out: Activity
MDA-MB-468 = assay: Cytotoxicity against human MDA-MB-468 cells assessed as cell growth at 10 uM; details: read-out: Activity; method in brief: as §4
SF-295 = assay: Cytotoxicity against human SF295 cells assessed as cell growth at 0.01 uM after 48 hrs by sulforhodamine B assay; details: SF-295, 48 h, read-out: Activity
NCI/ADR-RES = assay: Cytotoxicity against human NCI/ADR-RES cells assessed as cell growth at 1 uM after 48 hrs by sulforhodamine B assay; details: read-out: Activity
SK-OV-3 = assay: Cytotoxicity against human SKOV3 cells assessed as cell growth at 0.001 uM after 48 hrs by sulforhodamine B assay; details: SK-OV-3, 48 h, read-out: Activity
TK-10 [15] = assay: Growth inhibition of human TK10 cells after 48 hrs by sulforhodamine B assay; details: TK-10, 48 h; for CC50: read-out: LC50 (the source's name); method in brief: as §1
MDA-MB-435 = assay: Cytotoxicity against human MDA-MB-435 cells assessed as cell growth at 10 uM; details: read-out: Activity; method in brief: as §4

Compound	growth at 0.1 µM (SF-268)	growth at 10 µM (NCI-H460 [1])	growth at 0.1 µM (SNB-19 [2])	growth at 10 µM (COLO 205)	growth at 0.1 µM [3]	CC50 (NCI-H460 [4])	growth at 0.01 µM (OVCAR-5)	growth at 0.01 µM (TK-10 [5])	growth at 1 µM (A549)	growth at 0.01 µM (SN12C)	GI50 (SNB-19 [6])	TGI (SNB-19 [6])	CC50 (SNB-19 [6])	growth at 10 µM (LOX IMVI)	growth at 10 µM (OVCAR-3)	growth at 10 µM (786-0)	growth at 0.001 µM (OVCAR-4)	growth at 1 µM (KM12 [7])	growth at 10 µM (HCT-15)	growth at 10 µM (KM12 [8])	further results
Cc1cc(O)cc(-c2nn(CC#N)cc2-c2ccnc(-c3ccc(Oc4ccccc4)cc3)c2)c1	91%	-88%	94%	-96%	82%	6.85 µM	72%	99%	-37%	88%	1.07 µM	23.4 µM	51.1 µM	-86%	-100%	58.1%	110%	-39%	4.26%	-100%	GI50 (NCI-H460 [4]): 1.87 µM; TGI (NCI-H460 [4]): 3.58 µM; growth at 10 µM (TK-10 [9]): 47.2%; growth at 0.1 µM (NCI-H23): 96%; growth at 0.01 µM (UACC-257 [10]): 80%; growth at 0.1 µM (A498 [11]): 84%; growth at 10 µM [12]: -49%; growth at 0.1 µM (PC-3): 81%; growth at 1 µM (A498 [13]): 26%; growth at 0.1 µM (UACC-257 [14]): 84%; growth at 10 µM (MDA-MB-468): 6.32%; growth at 0.01 µM (SF-295): 94%; growth at 1 µM (NCI/ADR-RES): -50%; growth at 0.001 µM (SK-OV-3): 79%; GI50 (TK-10 [15]): 4.25 µM; TGI (TK-10 [15]): 15.1 µM; CC50 (TK-10 [15]): 43.6 µM; growth at 10 µM (MDA-MB-435): 60.5%
Cc1cc(O)cc(-c2nn(CC#N)cc2-c2ccnc(-c3ccc(N(C)C)cc3)c2)c1	90%	-59%	93%	-82%	82%	70.5 µM	91%	107%	23%	90%	4.54 µM	43.9 µM	> 100 µM	-87%	-70%	26.2%	104%	-9%	22.9%	-97%	GI50 (NCI-H460 [4]): 2.79 µM; TGI (NCI-H460 [4]): 10.2 µM; growth at 10 µM (TK-10 [9]): 52.5%; growth at 0.1 µM (NCI-H23): 98%; growth at 0.01 µM (UACC-257 [10]): 81%; growth at 0.1 µM (A498 [11]): 92%; growth at 10 µM [12]: -32%; growth at 0.1 µM (PC-3): 94%; growth at 1 µM (A498 [13]): 5%; growth at 0.1 µM (UACC-257 [14]): 83%; growth at 10 µM (MDA-MB-468): -13.9%; growth at 0.01 µM (SF-295): 89%; growth at 1 µM (NCI/ADR-RES): -10%; growth at 0.001 µM (SK-OV-3): 92%; GI50 (TK-10 [15]): 8.4 µM; TGI (TK-10 [15]): 57.8 µM; CC50 (TK-10 [15]): > 100 µM; growth at 10 µM (MDA-MB-435): -43.2%
COc1cc(C)cc(-c2nn(CC#N)cc2-c2ccnc(-c3ccc(N(C)C)cc3)c2)c1	31%	-51%	35%	-61%	-19%	94.7 µM	93%	119%	14%	90%	0.567 µM	> 100 µM	> 100 µM	-23%	-42%	5.8%	106%	-37%	8.19%	-70%	growth at 10 µM (TK-10 [9]): 34.7%; growth at 0.1 µM (NCI-H23): 31%; growth at 0.01 µM (UACC-257 [10]): 91%; growth at 0.1 µM (A498 [11]): -8%; growth at 10 µM [12]: -5%; growth at 0.1 µM (PC-3): 14%; growth at 1 µM (A498 [13]): -26%; growth at 0.1 µM (UACC-257 [14]): 28%; growth at 10 µM (MDA-MB-468): -48.4%; growth at 0.01 µM (SF-295): 94%; growth at 1 µM (NCI/ADR-RES): -5%; growth at 0.001 µM (SK-OV-3): 105%; GI50 (TK-10 [15]): 0.101 µM; TGI (TK-10 [15]): 78.9 µM; CC50 (TK-10 [15]): > 100 µM; growth at 10 µM (MDA-MB-435): -22.6%
